# Assay results from PubChem BioAssay.
# Activity calls are given as the source filed them.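 How the source made its calls, unless noted: active means viability at or below 10% of carrier control in both of two separate runs; inconclusive means viability at or below 10% in only one of the two runs; inactive means the rest.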
# Key:
# [1] = SK-BR-3 cell growth inhibitors, pilot screen, 24 h, human (AID 572); conditions: SK-BR-3 viability, CellTiter-Glo luminescence, at 10 µM, stronger effect = lower value;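 further: compound exposure lasted between 18 and 24 h rather than exactly 24 h; 100% = carrier-treated control wells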
# [2] = HUVEC growth inhibition – cell-based, human, primary screen (AID 575;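 active means viability at or below 30% in both replicate assays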;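 further: 100% = median of untreated cell wells with 0.1% DMSO on each plate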); conditions: HUVEC proliferation, CellTiter-Glo luminescence, 72 h; at 10 µM; stronger effect = lower value
# Outline: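 material = primary HUVEC, no more than 12 passages | input = 1250 cells per well | controls = vehicle and MePR control wells | measured by = CTG luminescence | times = 72 h compound incubation | format = collagen-coated 384-well format | read-out = % viability vs DMSO wells | doses = single 10 µM dose, 0.1% DMSO, from 5x medium stock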
# [3] = growth inhibitors of H69AR lung tumor, primary screen, human, duplicate replicates (AID 580;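 active means viability at or under a set limit in both replicates, limit being median viability minus 3 SD, cut at about 48% in these data, passing the limit was not always enough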;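 further: 100% = mean luminescence of untreated wells and 0% = no signal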); conditions: H69AR lung tumor cells viability, ATP luminescence, 72 h; at 10 µM; stronger effect = lower value
# [4] = reversal of MRP1-mediated doxorubicin resistance, pilot screen, H69AR cells, doxorubicin co-treatment (AID 601;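 active means viability loss from added drug above about 55%, and viability with drug at most 40%, in both replicates, limit read from the data, passing the limit was not always enough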); conditions: CellTiter-Glo, 72 h, at 10 µM; for differential viability (reversal): stronger effect = higher value
# [5] = 384-well plate pilot, post-Golgi transport modulator project, inhibition of yeast transport mutant growth (AID 636; in the data active means inhibition above about 31%); conditions: absorbance 615 nm, about 18 h, stronger effect = higher value
# [6] = growth suppression of yeast trafficking mutant, preliminary HTS, modulators of trafficking downstream of Golgi apparatus project, 1536-format plate, OD 615 nm (AID 637; in the data active means inhibition above about 30%); conditions: yeast transport mutant growth, absorbance 615 nm, 18 h; stronger effect = higher value
# [7] = H69AR cells + 2 uM doxorubicin, measured here: viability with 2 uM doxorubicin, stronger effect = lower value
# [8] = H69AR cells, compound alone cytotoxicity
Structure (SMILES),viability [1],viability [2],viability [3],differential viability (reversal) ([4]; H69AR cells + 2 uM doxorubicin),"viability [4, 7]","viability [4, 8]",inhibition [5],inhibition [6]
Cc1ccc2c(C)nc(NC3=NCN(C(C)C)CN3)nc2c1,106% (inactive),94.3% (inactive),84.3% (inactive),-15.4% (inactive),99.7%,84.3%,-5.89% (inactive),0.48% (inactive)
O=C(O)c1ccc(CSc2ncn[nH]2)cc1,107% (inactive),105% (inactive),94.4% (inactive),-6.27% (inactive),101%,94.4%,-6.16% (inactive),0.55% (inactive)
O=C(O)COc1cccc(NC(=O)C2CCCO2)c1 (stereo not given),81% (inactive),102% (inactive),93.3% (inactive),-10.7% (inactive),104%,93.3%,0.14% (inactive),10.9% (inactive)
c1ccc(Cn2nnnc2C(c2cccs2)N2CCSCC2)cc1 (stereo not given),98% (inactive),93.1% (inactive),81.6% (inactive),-2.6% (inactive),84.2%,81.6%,-3.97% (inactive),-4.35% (inactive)
Cc1cc(C)n(-c2nc3c(c(=O)[nH]c(=O)n3C)n2Cc2ccc(F)cc2)n1,93% (inactive),113% (inactive),96.5% (inactive),8.69% (inactive),87.8%,96.5%,-4.19% (inactive),-1.45% (inactive)
CC1=NS(=O)(=O)c2cc(Cl)ccc2N1,119% (inactive),89.4% (inactive),94.4% (inactive),7.28% (inactive),87.1%,94.4%,-1.17% (inactive),4.67% (inactive)
COC(=O)C1C2C=CC3(CN(CC4CCCO4)C(=O)C13)O2 (stereo not given),78% (inactive),114% (inactive),102% (inactive),-9.38% (inactive),111%,102%,-6.99% (inactive),-0.18% (inactive)
Cn1c(=O)c2c(nc(CN3CCN(c4ccccc4F)CC3)n2CCN2CCOCC2)n(C)c1=O,101% (inactive),96.8% (inactive),93.9% (inactive),4.5% (inactive),89.4%,93.9%,-5.95% (inactive),0.91% (inactive)
CCCCOc1ccc(N(CC(=O)NC2CCCC2)C(=O)CCC(=O)Nc2ccccn2)cc1,101% (inactive),71.7% (inactive),69.4% (inactive),5% (inactive),64.4%,69.4%,-1.3% (inactive),2.95% (inactive)
Cc1nc(Sc2cccn2C)c(C(F)(F)F)c(=O)[nH]1,105% (inactive),102% (inactive),96.3% (inactive),13.2% (inactive),83.1%,96.3%,-6.58% (inactive),2% (inactive)
COc1ccc(CN(CC(=O)NCC2CCCO2)C(=O)CCC(=O)Nc2cc(C)on2)cc1 (stereo not given),77% (inactive),95.1% (inactive),89.4% (inactive),-4.07% (inactive),93.4%,89.4%,4.53% (inactive),9.27% (inactive)
CC1=C(C)C(=O)C(CCCCC#CCCCC#CCO)=C(C)C1=O,62% (inactive),78.8% (inactive),56.6% (inactive),23.8% (inactive),32.8%,56.6%,2.99% (inactive),-1.5% (inactive)
Cc1cccc(-n2nnnc2SCc2csc(-c3ccccc3)n2)c1,95% (inactive),101% (inactive),93.9% (inactive),5.89% (inactive),88%,93.9%,6.44% (inactive),2.58% (inactive)
COc1ccc(-c2noc(CCCOc3ccccc3)n2)cc1OC,78% (inactive),103% (inactive),93.7% (inactive),-7.4% (inactive),101%,93.7%,-1.92% (inactive),4.91% (inactive)
COc1nc(C)ccc1-c1noc(-c2ccncc2)n1,101% (inactive),86.5% (inactive),95.1% (inactive),11.4% (inactive),83.6%,95.1%,-8.22% (inactive),1.45% (inactive)
